According to ChEMBL document CHEMBL3576869 (ACS Med Chem Lett, 2015):
pIC50: −log10 of the molar value. One block for each compound: values may come before it.

Experiments:
[1] = Apparent permeability across apical to basolateral side in human Caco2 cells at 10 uM after 1.5 hrs by LC/MS/MS analysis; type: ADME, cell-based; details: Caco-2
[2] = Apparent permeability across basolateral to apical side in human Caco2 cells at 10 uM after 1.5 hrs by LC/MS/MS analysis; type: ADME, cell-based; details: Caco-2
[3] = Efflux ratio of apparent permeability across basolateral to apical side over apical to basolateral side in human Caco2 cells; type: ADME, cell-based; details: Caco-2
A549 = assay: Cytotoxicity against PTEN deletion mutant/PIK3CA mutant-deficient human A549 cells assessed as growth inhibition after 4 days by CellTiter-Glo luminescent cell viability assay; type: functional, cell-based; details: A549, 96 h
Procedure, shortened: (§1)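 Proliferation panel of human cancer lines carrying either a PIK3CA mutation or a PTEN deletion, with A549 as the one line carrying neither. Growth inhibition is reported as IC50.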

U-87 MG = assay: Cytotoxicity against human U87MG cells harboring PTEN deletion mutant assessed as growth inhibition after 4 days by CellTiter-Glo luminescent cell viability assay; type: functional, cell-based, U-87MG ATCC; details: 96 h; procedure, shortened: as §1
[4] = molecular target: T1, Phosphatidylinositol 4,5-bisphosphate 3-kinase catalytic subunit delta isoform (Homo sapiens, UniProt O00329); assay: Inhibition of PI3Kdelta (unknown origin) using PIP2/PS as substrate after 1 hr by luciferase-based luminescence assay
T1 sequence (O00329 whole entry): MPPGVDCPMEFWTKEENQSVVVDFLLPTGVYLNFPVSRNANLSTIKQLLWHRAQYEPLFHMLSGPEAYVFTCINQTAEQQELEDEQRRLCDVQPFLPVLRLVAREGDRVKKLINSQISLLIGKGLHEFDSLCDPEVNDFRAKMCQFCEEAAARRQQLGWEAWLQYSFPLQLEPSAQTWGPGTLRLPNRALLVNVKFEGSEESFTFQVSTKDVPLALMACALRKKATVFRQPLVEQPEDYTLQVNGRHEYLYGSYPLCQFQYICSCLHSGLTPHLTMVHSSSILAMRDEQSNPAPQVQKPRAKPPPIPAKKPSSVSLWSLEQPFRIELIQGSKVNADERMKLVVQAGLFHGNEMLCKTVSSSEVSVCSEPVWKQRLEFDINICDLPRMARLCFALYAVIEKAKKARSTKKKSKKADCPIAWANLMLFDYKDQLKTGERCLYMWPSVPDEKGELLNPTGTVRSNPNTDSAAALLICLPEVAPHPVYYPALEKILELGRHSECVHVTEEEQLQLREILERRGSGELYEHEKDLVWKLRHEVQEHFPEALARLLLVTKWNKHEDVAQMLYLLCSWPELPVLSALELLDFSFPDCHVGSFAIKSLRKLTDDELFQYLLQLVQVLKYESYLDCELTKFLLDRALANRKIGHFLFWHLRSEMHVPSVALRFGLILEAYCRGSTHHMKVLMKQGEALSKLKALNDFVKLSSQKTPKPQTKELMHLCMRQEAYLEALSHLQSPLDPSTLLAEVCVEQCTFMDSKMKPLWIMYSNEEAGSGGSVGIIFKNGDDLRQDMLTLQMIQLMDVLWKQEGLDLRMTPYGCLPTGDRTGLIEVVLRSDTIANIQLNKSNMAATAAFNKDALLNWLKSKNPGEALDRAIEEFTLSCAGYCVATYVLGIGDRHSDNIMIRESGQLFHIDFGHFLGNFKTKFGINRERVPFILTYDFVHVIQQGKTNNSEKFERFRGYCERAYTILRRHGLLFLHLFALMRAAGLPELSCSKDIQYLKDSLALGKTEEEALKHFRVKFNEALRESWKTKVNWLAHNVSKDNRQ

NCI-H1975 = assay: Cytotoxicity against human NCI-H1975 cells harboring PIK3CA mutant assessed as growth inhibition after 4 days by CellTiter-Glo luminescent cell viability assay; type: functional, cell-based; details: NCI-H1975, 96 h; procedure, shortened: as §1
[5] = molecular target: Phosphatidylinositol 4,5-bisphosphate 3-kinase catalytic subunit beta isoform (Homo sapiens, UniProt P42338); assay: Inhibition of PI3Kbeta (unknown origin) using PIP2/PS as substrate after 1 hr by luciferase-based luminescence assay
Phosphatidylinositol 4,5-bisphosphate 3-kinase catalytic subunit beta isoform, sequence (P42338 whole entry, canonical isoform): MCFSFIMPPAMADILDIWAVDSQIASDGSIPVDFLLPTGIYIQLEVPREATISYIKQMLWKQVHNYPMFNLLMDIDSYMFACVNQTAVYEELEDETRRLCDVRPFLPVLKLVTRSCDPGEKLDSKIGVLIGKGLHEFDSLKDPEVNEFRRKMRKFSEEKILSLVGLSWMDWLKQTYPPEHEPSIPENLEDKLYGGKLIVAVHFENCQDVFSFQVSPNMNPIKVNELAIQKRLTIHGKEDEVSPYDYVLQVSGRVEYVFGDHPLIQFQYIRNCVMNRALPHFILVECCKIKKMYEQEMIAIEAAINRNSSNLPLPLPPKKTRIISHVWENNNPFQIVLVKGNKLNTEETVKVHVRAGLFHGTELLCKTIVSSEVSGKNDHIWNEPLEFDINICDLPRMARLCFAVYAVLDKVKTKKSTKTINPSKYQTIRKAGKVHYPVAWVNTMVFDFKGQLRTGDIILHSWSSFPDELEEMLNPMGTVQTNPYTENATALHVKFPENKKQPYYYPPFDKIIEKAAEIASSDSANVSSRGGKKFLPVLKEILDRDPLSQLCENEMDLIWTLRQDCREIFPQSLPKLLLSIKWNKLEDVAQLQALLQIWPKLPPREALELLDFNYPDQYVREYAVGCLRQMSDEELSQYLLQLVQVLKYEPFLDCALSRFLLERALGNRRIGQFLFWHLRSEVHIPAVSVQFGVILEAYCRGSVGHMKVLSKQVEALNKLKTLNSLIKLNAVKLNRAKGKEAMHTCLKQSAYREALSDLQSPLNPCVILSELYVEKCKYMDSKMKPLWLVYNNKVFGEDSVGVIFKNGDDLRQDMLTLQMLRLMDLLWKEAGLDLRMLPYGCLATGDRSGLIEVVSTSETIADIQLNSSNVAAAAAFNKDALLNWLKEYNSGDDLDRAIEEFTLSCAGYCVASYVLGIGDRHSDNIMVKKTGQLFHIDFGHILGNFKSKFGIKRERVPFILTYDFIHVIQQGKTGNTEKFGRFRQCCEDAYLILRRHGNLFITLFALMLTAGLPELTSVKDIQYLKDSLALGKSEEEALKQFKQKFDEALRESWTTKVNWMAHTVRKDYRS

[6] = molecular target: Phosphatidylinositol 4,5-bisphosphate 3-kinase catalytic subunit alpha isoform (Homo sapiens, UniProt P42336); assay: Inhibition of PI3Kalpha (unknown origin) using PIP2/PS as substrate after 1 hr by luciferase-based luminescence assay
Phosphatidylinositol 4,5-bisphosphate 3-kinase catalytic subunit alpha isoform, sequence (P42336 whole entry, canonical isoform): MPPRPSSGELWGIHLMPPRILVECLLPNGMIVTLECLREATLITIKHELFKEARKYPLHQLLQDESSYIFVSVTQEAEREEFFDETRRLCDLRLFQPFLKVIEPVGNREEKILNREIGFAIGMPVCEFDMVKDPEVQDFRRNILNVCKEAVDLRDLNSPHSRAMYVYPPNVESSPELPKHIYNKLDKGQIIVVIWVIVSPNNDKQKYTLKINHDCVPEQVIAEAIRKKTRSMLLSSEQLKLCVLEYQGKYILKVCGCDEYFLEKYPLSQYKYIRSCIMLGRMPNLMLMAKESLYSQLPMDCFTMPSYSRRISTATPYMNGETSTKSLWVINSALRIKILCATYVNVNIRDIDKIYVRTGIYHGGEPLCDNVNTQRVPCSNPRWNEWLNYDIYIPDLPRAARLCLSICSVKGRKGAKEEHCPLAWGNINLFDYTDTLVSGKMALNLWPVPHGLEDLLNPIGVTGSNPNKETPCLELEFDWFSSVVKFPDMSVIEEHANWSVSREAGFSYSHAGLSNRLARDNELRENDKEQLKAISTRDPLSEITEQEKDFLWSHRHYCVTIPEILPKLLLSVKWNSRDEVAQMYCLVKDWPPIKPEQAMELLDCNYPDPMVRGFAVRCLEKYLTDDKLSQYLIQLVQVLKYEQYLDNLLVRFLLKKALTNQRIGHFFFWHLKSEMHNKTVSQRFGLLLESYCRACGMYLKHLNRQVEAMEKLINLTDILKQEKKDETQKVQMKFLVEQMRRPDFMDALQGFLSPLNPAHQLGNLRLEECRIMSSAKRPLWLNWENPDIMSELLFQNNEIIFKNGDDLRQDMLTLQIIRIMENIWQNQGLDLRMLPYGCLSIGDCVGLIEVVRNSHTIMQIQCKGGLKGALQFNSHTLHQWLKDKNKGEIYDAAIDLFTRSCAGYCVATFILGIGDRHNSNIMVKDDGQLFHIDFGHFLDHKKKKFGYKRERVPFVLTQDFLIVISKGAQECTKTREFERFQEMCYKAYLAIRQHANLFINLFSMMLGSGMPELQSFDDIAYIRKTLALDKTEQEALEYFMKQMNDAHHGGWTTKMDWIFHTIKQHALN

SK-OV-3 = assay: Cytotoxicity against human SKOV3 cells harboring PIK3CA mutant assessed as growth inhibition after 4 days by CellTiter-Glo luminescent cell viability assay; type: functional, cell-based; details: SK-OV-3, 96 h; procedure, shortened: as §1
[7] = Permeability of the compound after 5 hrs by PAMPA; type: physicochemical; details: read-out: permeability
[8] = molecular target: Phosphatidylinositol 4,5-bisphosphate 3-kinase catalytic subunit gamma isoform (Homo sapiens, UniProt P48736); assay: Inhibition of PI3Kgamma (unknown origin) using PIP2/PS as substrate after 1 hr by luciferase-based luminescence assay
Phosphatidylinositol 4,5-bisphosphate 3-kinase catalytic subunit gamma isoform, sequence (P48736 whole entry, canonical isoform): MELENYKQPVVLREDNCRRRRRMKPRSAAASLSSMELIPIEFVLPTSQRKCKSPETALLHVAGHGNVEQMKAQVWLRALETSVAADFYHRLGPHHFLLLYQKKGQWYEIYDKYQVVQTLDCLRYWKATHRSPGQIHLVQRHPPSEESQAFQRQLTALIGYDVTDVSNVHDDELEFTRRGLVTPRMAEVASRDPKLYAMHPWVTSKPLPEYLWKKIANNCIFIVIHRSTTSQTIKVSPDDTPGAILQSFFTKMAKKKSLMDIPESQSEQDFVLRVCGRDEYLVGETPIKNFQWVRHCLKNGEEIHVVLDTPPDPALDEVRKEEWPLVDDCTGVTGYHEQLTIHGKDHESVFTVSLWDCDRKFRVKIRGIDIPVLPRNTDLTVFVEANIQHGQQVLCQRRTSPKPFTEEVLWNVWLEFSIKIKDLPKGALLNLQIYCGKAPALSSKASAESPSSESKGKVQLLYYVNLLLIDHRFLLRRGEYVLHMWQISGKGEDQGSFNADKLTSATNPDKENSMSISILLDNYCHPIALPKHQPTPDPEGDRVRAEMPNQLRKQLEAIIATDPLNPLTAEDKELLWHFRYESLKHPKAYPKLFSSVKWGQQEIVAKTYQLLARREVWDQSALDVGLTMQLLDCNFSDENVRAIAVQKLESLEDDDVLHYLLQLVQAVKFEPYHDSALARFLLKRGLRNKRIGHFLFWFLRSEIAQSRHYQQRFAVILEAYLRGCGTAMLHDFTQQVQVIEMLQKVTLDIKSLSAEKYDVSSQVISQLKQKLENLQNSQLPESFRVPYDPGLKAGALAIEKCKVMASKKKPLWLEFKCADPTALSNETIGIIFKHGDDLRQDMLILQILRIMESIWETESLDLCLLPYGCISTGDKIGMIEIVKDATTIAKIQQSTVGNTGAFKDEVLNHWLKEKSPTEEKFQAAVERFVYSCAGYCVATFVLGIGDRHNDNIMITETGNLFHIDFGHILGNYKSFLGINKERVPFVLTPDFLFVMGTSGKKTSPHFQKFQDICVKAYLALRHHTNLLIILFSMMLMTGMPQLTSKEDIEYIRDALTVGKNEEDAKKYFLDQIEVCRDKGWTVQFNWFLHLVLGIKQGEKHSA

T47D = assay: Cytotoxicity against human T47D cells harboring PIK3CA mutant assessed as growth inhibition after 4 days by CellTiter-Glo luminescent cell viability assay; type: functional, cell-based; details: 96 h; procedure, shortened: as §1
[9] = molecular target: Serine/threonine-protein kinase mTOR (Homo sapiens, UniProt P42345); assay: Inhibition of mTOR (unknown origin) using GFP-4E-BP1 as substrate after 1 hr by TR-FRET assay
Homo sapiens = species on record: Homo sapiens; assay: Selectivity ratio of IC50 for mTOR (unknown origin) to IC50 for PI3Kalpha (unknown origin)
[10] = Cytotoxicity against human H460 cells harboring PIK3CA mutant assessed as growth inhibition after 4 days by CellTiter-Glo luminescent cell viability assay; type: functional, cell-based; details: NCI-H460, 96 h; procedure, shortened: as §1
[11] = Inhibition of PI3K in human T47D cells assessed as inhibition of AKT phosphorylation at Ser 473 after 4 hrs by Western blot analysis; type: cell-based

SMILES: COc1ncc(-c2cc3c(-c4ccncc4)ccnc3cn2)cc1NS(=O)(=O)c1ccc(F)cc1F
- pIC50 [6]: 8.99
- pIC50 [9]: 8.52
- Ratio IC50 (Homo sapiens): 3

SMILES: COc1ncc(-c2cnc3ncnc(-c4ccncc4)c3c2)cc1NS(=O)(=O)c1ccc(F)cc1F
- pIC50 [6]: 7.29
- pIC50 [9]: 7.21
- Ratio IC50 (Homo sapiens): 1.2

SMILES: COc1ncc(-c2ccc3ncnc(-c4ccncc4)c3c2)cc1NS(=O)(=O)c1ccc(F)cc1F
- pIC50 [6]: 10.02
- pIC50 [9]: 9.70
- Ratio IC50 (Homo sapiens): 2.1

SMILES: COc1ncc(-c2ccc3nccc(-c4ccncc4)c3c2)cc1NS(=O)(=O)c1ccc(F)cc1F
- pIC50 [6]: 10.00
- pIC50 [9]: 9.12
- Ratio IC50 (Homo sapiens): 7.5

SMILES: COc1ncc(-c2cnc3nc(N)nc(-c4ccncc4)c3c2)cc1NS(=O)(=O)c1ccc(F)cc1F
- Ratio IC50 (Homo sapiens): 0.52

SMILES: COc1ncc(-c2sc3ncnc(-c4ccncc4)c3c2C)cc1NS(=O)(=O)c1ccc(F)cc1F
- pIC50 [6]: 7.14

SMILES: COc1ncc(-c2cnc3nccc(-c4ccncc4)c3c2)cc1NS(=O)(=O)c1ccc(F)cc1F
- pIC50 [6]: 7.46
- pIC50 [9]: 7.18
- Ratio IC50 (Homo sapiens): 1.9

SMILES: COc1ncc(-c2ccc3nc(N)nc(-c4ccncc4)c3c2)cc1NS(=O)(=O)c1ccc(F)cc1F
- pIC50 [6]: 10.15
- pIC50 [9]: 9.54
- Ratio IC50 (Homo sapiens): 4.1

SMILES: COc1ncc(-c2ccc3nncc(-c4ccncc4)c3c2)cc1NS(=O)(=O)c1ccc(F)cc1F
- pIC50 [6]: 9.57
- pIC50 [9]: 7.67
- Ratio IC50 (Homo sapiens): 80

Continued, in another order:

- Papp A→B at 1.5 h, 10 µM [1]: 4.8 ×10⁻⁶ cm/s
- Papp B→A at 1.5 h, 10 µM [2]: 6.9 ×10⁻⁶ cm/s
- efflux ratio [3]: 1.4
- pIC50 [4]: 8.51
- pIC50 [5]: 8.44
- pIC50 [6]: 9.64
- Papp at 5 h [7]: 7 ×10⁻⁶ cm/s
- pIC50 [8]: 7.99
- pIC50 [9]: 7.27
- Ratio IC50 (Homo sapiens): 233
SMILES: O=S(=O)(Nc1cc(-c2cc3c(-c4ccncc4)ncnc3s2)cnc1Cl)c1ccc(F)cc1F
- pIC50 (A549): 5.07
- pIC50 (U-87 MG): 5.35
- pIC50 (NCI-H1975): 5.66
- pIC50 (SK-OV-3): 5.28
- pIC50 (T47D): 5.82
- pIC50 [10]: 5.53

- pIC50 [6]: 7.77
SMILES: COc1ncc(-c2cc3c(-c4ccncc4)ncnc3s2)cc1NS(=O)(=O)c1ccc(C(F)(F)F)cc1

- pIC50 [6]: 9.52
- pIC50 [9]: 7.36
- Ratio IC50 (Homo sapiens): 146
SMILES: O=S(=O)(Nc1cc(-c2cc3c(-c4ccncc4)ncnc3s2)cnc1Cl)c1ccc(F)cc1

- pIC50 [6]: 5.46
SMILES: COc1ncc(-c2cc3c(-c4ccncc4)ncnc3s2)cn1

- pIC50 [6]: 9.82
- pIC50 [9]: 7.59
- Ratio IC50 (Homo sapiens): 172
SMILES: O=S(=O)(Nc1cc(-c2cc3c(-c4ccncc4)ncnc3s2)cnc1Cl)c1ccc(Cl)s1

- pIC50 [6]: 8.89
- pIC50 [9]: 7.17
- Ratio IC50 (Homo sapiens): 52
SMILES: COc1ncc(-c2cc3c(-c4ccncc4)ncnc3s2)cc1NS(=O)(=O)c1ccc(Cl)s1

- pIC50 [6]: 7.37
SMILES: COc1ncc(-c2cc3c(-c4ccncc4)ncnc3s2)cc1NS(C)(=O)=O

- pIC50 [6]: 8.77
- pIC50 [9]: 6.46
- Ratio IC50 (Homo sapiens): 203
SMILES: Cc1ncc(-c2cc3c(-c4ccncc4)ncnc3s2)cc1NS(=O)(=O)c1ccc(F)cc1F

- Papp A→B at 1.5 h, 10 µM [1]: 5.6 ×10⁻⁶ cm/s
- Papp B→A at 1.5 h, 10 µM [2]: 4.5 ×10⁻⁶ cm/s
- efflux ratio [3]: 0.8
- pIC50 [4]: 7.88
- pIC50 [5]: 7.65
- pIC50 [6]: 8.68
- Papp at 5 h [7]: 8 ×10⁻⁶ cm/s
- pIC50 [8]: 7.68
- pIC50 [11]: 7.07
- pIC50 [9]: 6.66
- Ratio IC50 (Homo sapiens): 105
SMILES: COc1ncc(-c2cc3c(-c4ccncc4)ncnc3s2)cc1NS(=O)(=O)c1ccc(F)cc1F
- pIC50 (A549): 5.50
- pIC50 (U-87 MG): 5.36
- pIC50 (NCI-H1975): 5.97
- pIC50 (SK-OV-3): 5.43
- pIC50 (T47D): 6.18
- pIC50 [10]: 6.38

- pIC50 [6]: < 5.60
SMILES: COc1ncc(-c2cc3c(-c4ccncc4)ncnc3s2)cc1F

- pIC50 [6]: 5.91
SMILES: COc1ccc(-c2cc3c(-c4ccncc4)ncnc3s2)cn1

- pIC50 [6]: 8.44
- pIC50 [9]: 6.44
- Ratio IC50 (Homo sapiens): 100
SMILES: COc1ncc(-c2cc3c(-c4ccncc4)ncnc3s2)cc1NS(=O)(=O)c1ccc(C#N)cc1
